# Compound activity deposited in PubChem BioAssay by The Scripps Research Institute Molecular Screening Center.
# ABHD4 inh – ABHD4 inhibitors, primary screen, biochemical, fluorescence polarization, mouse; hit rate 0.54% among 370,000; inhibition, % at 8.92 µM; purified mABHD4, FP-Rh probe fluorescence polarization; (Lyso)-N-acylphosphatidylethanolamine lipase (Mus musculus), Q8VD66;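 active = inhibition exceeding the mean over every tested compound plus 3 SD, cut at about 30% in these data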;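 note: 0% = plate median of compound wells and 100% = S159A mutant with DMSO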
#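 Test system: mABHD4 protein; Read-out basis: % inhibition; Incubation: 45 min + 60 min at 25 °C; Repeats: single replicate; Technique: fluorescence polarization with parallel and perpendicular emission, 525/598 nm; Compound: 8.92 µM, single dose; Benchmarks: full inhibition S159A mutant plus DMSO, zero as sample-well median.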
# HTRA1 inhibitor – HTRA1 serine protease inhibitors, primary screen, biochemical, fluorescence polarization, HTS; recombinant HTRA1, FP-rhodamine activity-based probe; inhibition, % at 5.96 µM; hit rate 0.5% among 340,000; AID 504803, 2011; in the data active = inhibition above about 36%;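 note: 0% = enzyme with DMSO and 100% = wells lacking enzyme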
# LEDGF integ inh – blockers of LEDGF/p75-dependent integrase strand transfer – biochemical, TR-FRET, high throughput, primary screen; AID 743269, 2014; hit rate 0.64% among 370,000; HIV-1 integrase (with human LEDGF/p75); inhibition, % at 3.7 µM; TR-FRET IN-LEDGF/p75 DNA integration, Eu/Cy5;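 active = inhibition above the screen-wide mean plus 3 SD, cut at about 13% in these data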;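 note: signal is the Cy5 over europium emission ratio at 671 and 618 nm; 0% = plate median of compound wells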
# TCR-CD3 inh – inhibitors of human TCR-CD3 interaction, primary screen, biochemical, fluorescence, TAMRA-labeled TCR probe; T-cell receptor (TCR); hit rate 0.37% among 360,000; AID 651800, 2012; inhibition, % at 9.4 µM; in the data active = inhibition above about 19%;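 note: recombinant mutant TCR 2C K166C tagged with TAMRA read by polarization; 0% = receptor in buffer alone and 100% = receptor with positive control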
# TDP2 inh – human TDP2 enzyme inhibitors, primary screen, biochemical, epi absorbance, recombinant enzyme. Tyrosyl-DNA phosphodiesterase 2 (Homo sapiens), O95551. T5PNP hydrolysis, p-nitrophenol absorbance 415 nm. inhibition, % at 12.8 µM. hit rate 0.34% among 370,000. AID 720702, 2013;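 active = inhibition above the mean of all tested compounds plus 3 SD, set per campaign, cut at about 25% in these data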;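 note: 0% = DMSO with enzyme and 100% = buffer with substrate but no TDP2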
# Target sequence (O95551 whole entry, looked up): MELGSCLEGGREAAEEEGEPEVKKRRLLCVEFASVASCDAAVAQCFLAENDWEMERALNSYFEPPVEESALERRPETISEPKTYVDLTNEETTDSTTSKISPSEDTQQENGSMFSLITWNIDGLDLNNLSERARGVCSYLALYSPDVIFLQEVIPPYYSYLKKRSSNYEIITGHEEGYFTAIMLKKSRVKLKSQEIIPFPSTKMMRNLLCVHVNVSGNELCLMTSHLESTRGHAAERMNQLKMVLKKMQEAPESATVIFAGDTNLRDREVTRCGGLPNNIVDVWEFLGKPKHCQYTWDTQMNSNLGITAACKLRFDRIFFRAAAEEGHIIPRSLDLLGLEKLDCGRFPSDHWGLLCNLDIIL
#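 Assay system: Recombinant human TDP2 | Quantity: 120 nM TDP2 per well | Incubation: 2 h at 37 °C | Signal: Epi absorbance | Evaluation: Percent inhibition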
# SIAE inh – human SIAE inhibitors, primary screen, biochemical, fluorescence polarization, FP-Rh probe, 1536-well HTS; SIAE FP-Rh probe binding; AID 1053197, 2014; inhibition, % at 9.66 µM; hit rate 0.69% among 370,000;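 active = inhibition above a cutoff: mean of compounds within the control limits plus 3 SD of those, cut at about 17% in these data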;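 note: 0% = plate median of compound wells and 100% = probe without SIAE protein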
# mABHD4 conf – ABHD4 inhibitors, retest, confirmation, biochemical, fluorescence polarization, mouse | shares compounds with ABHD4 inh | purified mABHD4, FP-Rh probe fluorescence polarization | inhibition, % at 8.92 µM | hit rate 55% among 1,800 | AID 720658, 2013;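 active = mean inhibition across replicates above the hit cutoff set in the primary screen, cut at about 30% in these data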;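 note: 0% = wild-type ABHD4 with DMSO and 100% = catalytically dead S159A mutant with DMSO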
# Active calls of the source: *; x = no result shown. Hits are enriched below; roughly 2.2% of the tested compounds scored in any of these assays.
SMILES,ABHD4 inh,HTRA1 inhibitor,LEDGF integ inh,TCR-CD3 inh,TDP2 inh,SIAE inh,mABHD4 conf
Nc1[nH]c(C(=O)c2ccccc2)c(-c2ccc3c(c2)OCO3)c1C(=O)NCCc1c[nH]c2ccccc12,33*,x,2,3,-4,13,39*
OCCNc1nc(Nc2ccc(Br)cc2)nc2ccccc12,34*,x,1,-2,4,18*,47*
COc1ccc(N2C(=O)CCC2=O)cc1,-1,0,-2,-3,2,0,x
CCCCCCC(=O)Nc1nc(C)c(-c2csc(Nc3cc(OC)ccc3OC)n2)s1,34*,16,-2,6,-5,11,49*
C/C(=N\Nc1ccc(Cl)c(C(=O)O)c1)c1ccc[nH]1,35*,17,7,-7,-6,10,50*
CNCC(O)C(O)C(O)C(O)CO (configuration not stated),-5,0,5,-1,-3,1,x
Oc1ccc(C=NNc2nc3ccccc3s2)c(O)c1,43*,35,-3,6,-4,-2,36*
C[C@H]1CN([C@@H](C)CO)C(=O)CCCn2nncc2CO[C@H]1CN(C)S(=O)(=O)c1ccc(-n2cccn2)cc1,0,-2,-1,3,-3,-6,x
Cc1ccc(S(=O)(=O)NC(=NC2CCCCC2)c2ccccc2)cc1,3,-11,-2,3,-4,-1,x
Cc1cc(C(=O)NCc2ccco2)sc1C,-3,5,-2,2,8,1,x
O=C(O)[C@H]1CC=C[C@H]2CCN(Cc3ccc(Cl)c(Cl)c3)C(=O)[C@@H]12,30*,26,-6,1,-5,-5,21
Nc1[nH]c(C(=O)c2ccc(Br)cc2)c(-c2ccc3ccccc3c2)c1C(=O)NCCc1c[nH]c2ccccc12,30*,x,-1,-9,1,10,35*
Cc1cccc(NC(=O)NNC(=O)c2ccccn2)c1,30*,3,-3,-1,3,-6,27
Nc1[nH]c(C(=O)c2ccccc2)c(-c2ccc(Cl)c(Cl)c2)c1C(=O)NCCc1c[nH]c2ccccc12,33*,x,-1,2,-8,11,19
O=c1c(-c2cccc3ccccc23)[n+]([O-])c2ccccc2n1O,49*,3,0,9,-10,13,14
CCN(CC)c1ccc2cc(C(C)=O)c(=O)oc2c1,-4,-1,0,2,-7,4,x
CN(C(=S)Nc1ccc(SC(F)F)cc1)c1ccc(O)cc1,45*,31,10,4,11,17,-4
CC(=NNc1nc2ccccc2o1)c1ncccn1,31*,11,-10,-2,-3,7,24
C/C(=N\Nc1nc2ccccc2s1)c1cccs1,31*,11,0,-6,-13,8,24
O=C(Nc1ccccc1Cl)NN1CCCCCC1,48*,-15,-3,-11,-7,-1,52*
COC(=O)[C@@]1(Cc2ccc(OC)cc2)[C@H]2c3cc(C(=O)N4CCCC4)n(Cc4ccc(S(C)(=O)=O)cc4)c3C[C@H]2CN1C(=O)c1ccccc1,3,x,-5,-6,-7,6,x
COc1cccc(CN2CCNC(=O)C2CC(=O)NCc2cn3cccc(C)c3n2)c1OC (configuration not stated),-1,0,1,6,-1,0,x
CCOc1cc(N2CCOCC2)c(OCC)cc1NC(=O)CN1CCc2ccccc2C1,31*,5,-1,-3,-2,6,15
Cc1ccc(-n2c(Cc3cccs3)nnc2SCc2ccc(Br)cc2)cc1,-9,x,-2,x,-2,-1,x
CCCCCC(=O)N/N=C/c1ccc([N+](=O)[O-])o1,7,8,-1,-4,-8,-3,x
SMILES,ABHD4 inh,HTRA1 inhibitor,LEDGF integ inh,TCR-CD3 inh,TDP2 inh,SIAE inh,mABHD4 conf
Cc1ccccc1OCC(O)COc1ccccc1C,-14,-15,0,1,-5,-5,x
C=CCn1c(SCC(=O)c2ccc(-c3ccccc3)cc2)nnc1-c1ccc(OC)cc1,-13,x,2,x,-4,-4,x
COC(=O)[C@]12C[C@H](CC(=O)N3CCSCC3)C(=O)N(Cc3ccccc3)C1=C[C@H](C1CCCC1)O[C@@H]2C,-6,x,-3,0,1,-2,x
Nc1nc(N)nc(-c2ccccn2)n1,-1,6,1,6,-1,-5,x
Cc1cc(C)c(NS(=O)(=O)c2ccccc2)c(C)c1,5,-2,-2,-4,-10,1,x
N#Cc1cccc(NC(=O)OCCCN2CCC3(CCCCC3)C2=O)c1,-3,x,2,x,-3,6,x
COc1ccc(N2C(=O)CS/C2=C\[N+](=O)[O-])cc1,30*,6,1,-8,11,8,3
CCOc1ccccc1C(=O)NCC(=O)OCc1csc(CC(=O)Nc2ccc(C)cc2)n1,36*,-32,0,10,-2,-19,7
Cc1ccc(C)n1-c1cc([N+](=O)[O-])ccc1-n1ccnc1,-1,x,-1,12,-16,2,x
Cc1[nH][nH]c(=O)c1C(c1ccc(Br)cc1)c1c(C)[nH][nH]c1=O,4,2,-2,-8,-4,4,x
COC(=O)c1cc2c(c3c4cc(F)ccc4n(S(=O)(=O)c4ccc(C)cc4)c13)C(=O)N(Cc1ccc(C(F)(F)F)cc1)C2,8,x,-2,4,2,-7,x
COc1ccc(C(N)c2csc(Nc3ccc(C(F)(F)F)cn3)n2)cc1 (configuration not stated),34*,x,13,-1,-6,4,25
CN(c1ccccc1)c1ccc(/C=C(/CCC(=O)O)c2nc3ccccc3s2)cc1[N+](=O)[O-],46*,33,-2,-10,-12,7,56*
Nc1[nH]c(C(=O)c2ccccc2)c(-c2ccc(Cl)cc2)c1C(=O)NCCc1c[nH]c2ccccc12,31*,x,-4,-7,-5,10,23
C[C@H]1CN([C@@H](C)CO)C(=O)CCCn2nncc2CO[C@@H]1CN(C)S(=O)(=O)c1cccs1,0,x,-1,0,7,4,x
